Experimental data gathered from unrelated publications.
Lines come from different studies, so protocols differ.
Target: Insulin receptor-related protein (INSRR, Homo sapiens, UniProt P14616)

For C#Cc1n[nH]c2c(-c3cn(C(C)c4ccccn4)c(=O)[nH]c3=O)cc(F)cc12 (centres unmarked), the inhibition was 0.7% (enzyme activity; inhibitor; 1 µM).
With Cn1cc(-c2cccc(N3CCc4c(sc5c4CC(C)(C)C5)C3=O)c2CO)cc(Nc2ccncn2)c1=O the inhibition was 2% (enzyme activity; inhibitor; 1 µM).
The inhibition of C#Cc1n[nH]c2c(-c3cn([C@@H](C)c4ccccc4)c(=O)[nH]c3=O)cc(F)cc12 is reported as 6.9% (enzyme activity; inhibitor; 0.1 µM).
For O=c1[nH]c2ccccc2n1C1CCN(Cc2ccc(-c3[nH]c4cc5ncnc5cc4nc3-c3ccccc3)cc2)CC1, the remaining signal was 101% (cell-free assay; 0.5 µM).
The remaining binding of Cn1cncc1[C@](O)(COc1ccc(C#N)cc1-c1ccc(OC(F)(F)F)cc1)c1ccc(C#N)cc1 is reported as 93% (cell-free assay; competition with immobilised ligand; 1 µM).
COc1cc(Nc2ncc(F)c(Nc3ccc4c(n3)NC(=O)C(C)(C)O4)n2)cc(OC)c1OC gave an inhibition of 53% (binding; competition with immobilised ligand; 10 µM).
With CC(C)(C)c1cc(C=C(C#N)C#N)cc(Br)c1O the remaining activity was 103% (enzyme activity; inhibitor; 0.5 µM).
With Nc1ncc(-c2nc(N3CCOCC3)nc(N3CCOCC3)n2)c(C(F)F)n1 the remaining binding was 80% (binding; competition with immobilised ligand; 10 µM).
Cn1cc(-c2cc(F)cc(N3CCn4c(cc5c4CCCC5)C3=O)c2CO)cc(Nc2ccc(N3CCN(C4COC4)CC3)cn2)c1=O has an inhibition of 15% (enzyme activity; inhibitor; 0.1 µM).
For Cc1nn(C)cc1-c1nc2c(N3CCN(Cc4ccc(Cl)cc4)CC3)c(Cl)cnc2[nH]1, the remaining binding was 100% (binding; competition with immobilised ligand; 1 µM).
For COc1ncccc1-c1cnn2ccc(N3CCN(C(=O)OC(C)C)CC3)nc12, the remaining binding was 96% (binding; competition with immobilised ligand; 1 µM).
